Reference: ChEMBL document CHEMBL1122702, “Radiohalogen-labeled imaging agents. 3. Compounds for measurement of brain blood flow by emission tomography” (J Med Chem, 1984)

Tests used:
Format in all cases: ADME, organism-based
Rattus norvegicus [1] = species on record: Rattus norvegicus; assay: The distribution of the 131 I-labeled compound at 5 min was evaluated in rat heart as Percent of injected dose in the total organ; conditions: in vivo
In short: (§1)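 Male Sprague-Dawley rats (200–300 g, free access to food and water), lightly ether-anesthetized and restrained, received a 0.2 mL saline tail-vein bolus of 10–20 μCi 131I-labeled compound. They were decapitated at the stated time, and organs were excised, weighed and gamma-counted. Percent injected dose was determined against a calibrated external standard made by serial dilution of the injectate. n = 1–4 rats.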

Rattus norvegicus [2] = species on record: Rattus norvegicus; assay: The distribution of the 131 I-labeled compound at 30 min was evaluated in rat liver as Percent of injected dose per gram in the organ; conditions: in vivo, 0.5 h; in short: as §1
Rattus norvegicus [3] = species on record: Rattus norvegicus; assay: Ratio of distribution of the [131I]-labeled compound at 5 min in rat heart over uptake in blood; conditions: other tissue
In short: (§2)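 Male Sprague-Dawley rats (200–300 g, fed ad libitum), ether-anesthetized, got a tail-vein bolus of 0.2 mL saline containing 10–20 μCi 131I compound and were decapitated at the stated time. Organs were weighed and gamma-counted against a serially diluted external standard. Organ/blood ratio was calculated from % dose per gram of organ. Animal numbers per time point were 1–4.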

Rattus norvegicus [4] = species on record: Rattus norvegicus; assay: Ratio of distribution of the [131I]-labeled compound at 30 min in rat heart over uptake in blood; conditions: other tissue, 0.5 h; in short: as §2
Rattus norvegicus [5] = species on record: Rattus norvegicus; assay: Ratio of distribution of the [131I]-labeled compound at 5 min in rat lung over uptake in blood; conditions: other tissue; in short: as §2
Rattus norvegicus [6] = species on record: Rattus norvegicus; assay: The distribution of the 131 I-labeled compound at 30 min was evaluated in rat kidney as Percent of injected dose per gram in the organ; conditions: in vivo, 0.5 h; in short: as §1
Rattus norvegicus [7] = species on record: Rattus norvegicus; assay: The distribution of the 131 I-labeled compound at 5 min was evaluated in rat blood as Percent of injected dose per gram in the organ; conditions: in vivo; in short: as §1
Rattus norvegicus [8] = species on record: Rattus norvegicus; assay: The distribution of the 131 I-labeled compound at 30 min was evaluated in rat blood as Percent of injected dose per gram in the organ; conditions: in vivo, 0.5 h; in short: as §1
Rattus norvegicus [9] = species on record: Rattus norvegicus; assay: The distribution of the 131 I-labeled compound at 30 min was evaluated in rat liver as Percent of injected dose in the total organ; conditions: in vivo, 0.5 h; in short: as §1
Rattus norvegicus [10] = species on record: Rattus norvegicus; assay: Ratio of distribution of the [131I]-labeled compound at 30 min in rat kidney over uptake in blood; conditions: other tissue, 0.5 h; in short: as §2
Rattus norvegicus [11] = species on record: Rattus norvegicus; assay: The distribution of the 131 I-labeled compound at 5 min was evaluated in rat kidney as Percent of injected dose per gram in the organ; conditions: in vivo; in short: as §1
Rattus norvegicus [12] = species on record: Rattus norvegicus; assay: The distribution of the 131 I-labeled compound at 5 min was evaluated in rat liver as Percent of injected dose in the total organ; conditions: in vivo; in short: as §1
Rattus norvegicus [13] = species on record: Rattus norvegicus; assay: Ratio of distribution of the [131I]-labeled compound at 5 min in rat liver over uptake in blood; conditions: other tissue; in short: as §2
Rattus norvegicus [14] = species on record: Rattus norvegicus; assay: The distribution of the 131 I-labeled compound at 30 min was evaluated in rat heart as Percent of injected dose in the total organ; conditions: in vivo, 0.5 h; in short: as §1
Rattus norvegicus [15] = species on record: Rattus norvegicus; assay: The distribution of the 131 I-labeled compound at 5 min was evaluated in rat brain as Percent of injected dose in the total organ; conditions: in vivo; in short: as §1
Rattus norvegicus [16] = species on record: Rattus norvegicus; assay: The distribution of the 131 I-labeled compound at 30 min was evaluated in rat kidney as Percent of injected dose in the total organ; conditions: in vivo, 0.5 h; in short: as §1
Rattus norvegicus [17] = species on record: Rattus norvegicus; assay: Ratio of distribution of the [131I]-labeled compound at 30 min in rat liver over uptake in blood; conditions: other tissue, 0.5 h; in short: as §2
Rattus norvegicus [18] = species on record: Rattus norvegicus; assay: Ratio of distribution of the [131I]-labeled compound at 5 min in rat kidney over uptake in blood; conditions: other tissue; in short: as §2
Rattus norvegicus [19] = species on record: Rattus norvegicus; assay: Ratio of distribution of the [131I]-labeled compound at 30 min in rat brain over uptake in blood; conditions: 0.5 h; in short: as §2
Rattus norvegicus [20] = species on record: Rattus norvegicus; assay: The distribution of the 131 I-labeled compound at 5 min was evaluated in rat brain as Percent of injected dose per gram in the organ; conditions: in vivo; in short: as §1
Rattus norvegicus [21] = species on record: Rattus norvegicus; assay: The distribution of the 131 I-labeled compound at 30 min was evaluated in rat lung as Percent of injected dose per gram in the organ; conditions: in vivo, 0.5 h; in short: as §1
Rattus norvegicus [22] = species on record: Rattus norvegicus; assay: The distribution of the 131 I-labeled compound at 30 min was evaluated in rat heart as Percent of injected dose per gram in the organ; conditions: in vivo, 0.5 h; in short: as §1
Rattus norvegicus [23] = species on record: Rattus norvegicus; assay: The distribution of the 131 I-labeled compound at 5 min was evaluated in rat heart as Percent of injected dose per gram in the organ; conditions: in vivo; in short: as §1
Rattus norvegicus [24] = species on record: Rattus norvegicus; assay: The distribution of the 131 I-labeled compound at 5 min was evaluated in rat liver as Percent of injected dose per gram in the organ; conditions: in vivo; in short: as §1
Rattus norvegicus [25] = species on record: Rattus norvegicus; assay: Ratio of distribution of the [131I]-labeled compound at 30 min in rat lung over uptake in blood; conditions: other tissue, 0.5 h; in short: as §2
Rattus norvegicus [26] = species on record: Rattus norvegicus; assay: The distribution of the 131 I-labeled compound at 30 min was evaluated in rat brain as Percent of injected dose in the total organ; conditions: in vivo, 0.5 h; in short: as §1
Rattus norvegicus [27] = species on record: Rattus norvegicus; assay: Ratio of distribution of the [131I]-labeled compound at 5 min in rat brain over uptake in blood; in short: as §2
Rattus norvegicus [28] = species on record: Rattus norvegicus; assay: The distribution of the 131 I-labeled compound at 5 min was evaluated in rat kidney as Percent of injected dose in the total organ; conditions: in vivo; in short: as §1
Rattus norvegicus [29] = species on record: Rattus norvegicus; assay: The distribution of the 131 I-labeled compound at 5 min was evaluated in rat lung as Percent of injected dose per gram in the organ; conditions: in vivo; in short: as §1
Rattus norvegicus [30] = species on record: Rattus norvegicus; assay: The distribution of the 131 I-labeled compound at 30 min was evaluated in rat brain as Percent of injected dose per gram in the organ; conditions: in vivo, 0.5 h; in short: as §1

SMILES	Dose (Rattus norvegicus [1]) [%]	Dose (Rattus norvegicus [2]) [%]	Ratio (Rattus norvegicus [3])	Ratio (Rattus norvegicus [4])	Ratio (Rattus norvegicus [5])	Dose (Rattus norvegicus [6]) [%]	Dose (Rattus norvegicus [7]) [%]	Dose (Rattus norvegicus [8]) [%]	Dose (Rattus norvegicus [9]) [%]	Ratio (Rattus norvegicus [10])	Dose (Rattus norvegicus [11]) [%]	Dose (Rattus norvegicus [12]) [%]	Ratio (Rattus norvegicus [13])	Dose (Rattus norvegicus [14]) [%]	Dose (Rattus norvegicus [15]) [%]	Dose (Rattus norvegicus [16]) [%]	Ratio (Rattus norvegicus [17])	Ratio (Rattus norvegicus [18])	Ratio (Rattus norvegicus [19])	Dose (Rattus norvegicus [20]) [%]	other results
COc1cc(CC(C)NCCCN(C)C)c(OC)cc1I (stereo not given)	1.9	0.55	17	21	34	2	0.11	0.07	7.7	29	2	11	6	1.6	0.05	5.7	7.8	16	0.3	0.03	Dose (Rattus norvegicus [21]): 5.4%; Dose (Rattus norvegicus [22]): 1.5%; Dose (Rattus norvegicus [23]): 1.8%; Dose (Rattus norvegicus [24]): 0.66%; Ratio (Rattus norvegicus [25]): 77; Dose (Rattus norvegicus [26]): 0.04%; Ratio (Rattus norvegicus [27]): 0.3; Dose (Rattus norvegicus [28]): 57%; Dose (Rattus norvegicus [29]): 3.8%; Dose (Rattus norvegicus [30]): 0.02%
COc1cc(CC(C)N(C)C)c(OC)cc1I (stereo not given)	1.1	0.89	4	2.4	16	0.9	0.2	0.11	12	8.4	2.4	16	5.5	0.28	3.4	2.4	8.1	5.5	5	1.8	Dose (Rattus norvegicus [21]): 1.7%; Dose (Rattus norvegicus [22]): 0.26%; Dose (Rattus norvegicus [23]): 0.8%; Dose (Rattus norvegicus [24]): 1.1%; Ratio (Rattus norvegicus [25]): 15; Dose (Rattus norvegicus [26]): 1.1%; Ratio (Rattus norvegicus [27]): 9; Dose (Rattus norvegicus [28]): 6.8%; Dose (Rattus norvegicus [29]): 3.1%; Dose (Rattus norvegicus [30]): 0.55%
COc1cc(CC(C)NCC#N)c(OC)cc1I (stereo not given)	0.69	1.2	4.7	3	24	1.2	0.11	0.13	9.5	9.2	1.5	8.4	4.8	0.3	0.61	2.2	9.2	15	2.4	0.3	Dose (Rattus norvegicus [21]): 1.9%; Dose (Rattus norvegicus [22]): 0.39%; Dose (Rattus norvegicus [23]): 0.52%; Dose (Rattus norvegicus [24]): 0.53%; Ratio (Rattus norvegicus [25]): 15; Dose (Rattus norvegicus [26]): 0.61%; Ratio (Rattus norvegicus [27]): 3; Dose (Rattus norvegicus [28]): 4.8%; Dose (Rattus norvegicus [29]): 2.6%; Dose (Rattus norvegicus [30]): 0.31%
